# In ChEMBL document CHEMBL1142894, “Preparation of 5-aryl-3-alkylthio-l,2,4-triazoles and corresponding sulfones with antiinflammatory-analgesic activity” (Bioorg Med Chem, 2007):
# The source made the active and inactive calls. The rule behind the calls is not given here.
# Columns and labels:
# Mus musculus [1] = test: Antiinflammatory activity against carrageenan-induced paw edema in Swiss albino mouse assessed as swelling thickness at 25 mg/kg, po after 180 mins; format: functional
# Summary of the method: (§1)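 Oral dosing in 0.5% CMC; vehicle to controls. Then carrageenan (0.5 mg/25 ll, freshly suspended in 154 mM saline) injected into the right hind paw subplantar tissue; saline into the left paw. Right-left footpad thickness difference measured by dial gauge calliper every 90 min over 6 h. Inhibition % is relative to vehicle control. n = 6; mean ± SEM.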
# Mus musculus [2] = test: Analgesic activity against p-benzoquinone-induced abdominal constriction in Swiss albino mouse assessed as number of writhings at 50 mg/kg, po; format: functional, Abdomen
# Summary of the method: (§2)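 Test samples given orally in 0.5% CMC; vehicle to controls. 60 min later, 2.5% (v/v) p-benzoquinone in distilled water, 0.1 ml/10 g, given i.p. Mice housed singly; writhes counted for 15 min starting 5 min after injection. Activity is % change from vehicle controls. n = 6; mean ± SEM.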
# Mus musculus [3] = test: Gastric-ulcerogenic effect in Swiss albino mouse assessed as lesions at 50 mg/kg, po; format: functional, organism-based; design: dose 50 mg/kg
# Summary of the method: (§3)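 Mice killed under deep ether anesthesia 3 h after the writhing test; the oral dose in 0.5% CMC was the one used in that test. Stomachs removed, opened along the great curvature and examined under a dissecting microscope for lesions or bleeding. Reported as ratio of ulceration; n = 6.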
# Mus musculus [4] = test: Analgesic activity against p-benzoquinone-induced abdominal constriction in Swiss albino mouse assessed as number of writhings at 200 mg/kg, po; format: functional, Abdomen; summary of the method: as §2
# Mus musculus [5] = test: Antiinflammatory activity against carrageenan-induced paw edema in Swiss albino mouse assessed as swelling thickness at 25 mg/kg, po after 90 mins; format: functional; summary of the method: as §1
# Mus musculus [6] = test: Inhibition of carrageenan-induced paw edema in Swiss albino mouse at 50 mg/kg, po after 90 mins relative to control; format: functional; conditions: 1.5 h
# Summary of the method: (§4)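 Mice, n = 6 per group. Test agent given orally as a suspension in 0.5% sodium CMC in distilled water; controls received vehicle only. Afterwards, 0.5 mg/25 ll carrageenan in saline (154 mM NaCl) injected subplantar into the right hind paw, saline into the left. Right-minus-left footpad thickness measured by dial gauge caliper every 90 min for 6 h. Inhibition is relative to vehicle-control group means.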
# Mus musculus [7] = test: Inhibition of p-benzoquinone-induced writhing in Swiss albino mouse at 200 mg/kg, po relative to control; format: functional
# Summary of the method: (§5)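 Mice, n = 6 per group, dosed orally with a suspension in 0.5% sodium CMC. 60 min later, 0.1 ml/10 g of 2.5% […] p-benzoquinone in distilled water given ip. Abdominal writhes counted per animal for 15 min, starting 5 min after injection. Expressed as % change in mean writhing count versus vehicle controls.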
# Mus musculus [8] = test: Antiinflammatory activity against carrageenan-induced paw edema in Swiss albino mouse assessed as swelling thickness at 200 mg/kg, po after 270 mins; format: functional; summary of the method: as §1
# Mus musculus [9] = test: Inhibition of carrageenan-induced paw edema in Swiss albino mouse at 100 mg/kg, po after 270 mins relative to control; format: functional; conditions: 4.5 h; summary of the method: as §1
# Mus musculus [10] = test: Antiinflammatory activity against carrageenan-induced paw edema in Swiss albino mouse assessed as swelling thickness at 200 mg/kg, po after 90 mins; format: functional; summary of the method: as §1
# Mus musculus [11] = test: Inhibition of carrageenan-induced paw edema in Swiss albino mouse at 25 mg/kg, po after 90 mins relative to control; format: functional; conditions: 1.5 h; summary of the method: as §1
# Mus musculus [12] = test: Antiinflammatory activity against carrageenan-induced paw edema in Swiss albino mouse assessed as swelling thickness at 25 mg/kg, po after 270 mins; format: functional; summary of the method: as §1
# Mus musculus [13] = test: Inhibition of carrageenan-induced paw edema in Swiss albino mouse at 50 mg/kg, po after 270 mins relative to control; format: functional; conditions: 4.5 h; summary of the method: as §4
# Mus musculus [14] = test: Antiinflammatory activity against carrageenan-induced paw edema in Swiss albino mouse assessed as swelling thickness at 100 mg/kg, po after 360 mins; format: functional; summary of the method: as §1
# Mus musculus [15] = test: Acute toxicity in Swiss albino mouse assessed as lethal effect at 100 mg/kg/day, po after 72 hrs; format: organism-based; design: route oral; conditions: in vivo
# Summary of the method: (§6)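 Oral single dose suspended in 0.5% carboxymethylcellulose, given after a 24 h fast; food and water returned 1 h after dosing. Vehicle-only controls. Mice observed at 1 h, then once daily for 72 h, for toxic signs and mortality.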
# Mus musculus [16] = test: Inhibition of p-benzoquinone-induced writhing in Swiss albino mouse at 50 mg/kg, po relative to control; format: functional; summary of the method: as §5
# Mus musculus [17] = test: Antiinflammatory activity against carrageenan-induced paw edema in Swiss albino mouse assessed as swelling thickness at 100 mg/kg, po after 90 mins; format: functional; summary of the method: as §1
# Mus musculus [18] = test: Antiinflammatory activity against carrageenan-induced paw edema in Swiss albino mouse assessed as swelling thickness at 50 mg/kg, po after 180 mins; format: functional; summary of the method: as §1
# Mus musculus [19] = test: Acute toxicity in Swiss albino mouse assessed as lethal effect at 50 mg/kg/day, po after 72 hrs; format: organism-based; design: route oral; conditions: in vivo; summary of the method: as §6
# Mus musculus [20] = test: Antiinflammatory activity against carrageenan-induced paw edema in Swiss albino mouse assessed as swelling thickness at 200 mg/kg, po after 360 mins; format: functional; summary of the method: as §1
# Mus musculus [21] = test: Antiinflammatory activity against carrageenan-induced paw edema in Swiss albino mouse assessed as swelling thickness at 50 mg/kg, po after 360 mins; format: functional; summary of the method: as §1
# Mus musculus [22] = test: Inhibition of carrageenan-induced paw edema in Swiss albino mouse at 50 mg/kg, po after 180 mins relative to control; format: functional; conditions: 3 h; summary of the method: as §1
# Mus musculus [23] = test: Antiinflammatory activity against carrageenan-induced paw edema in Swiss albino mouse assessed as swelling thickness at 50 mg/kg, po after 270 mins; format: functional; summary of the method: as §1
# Mus musculus [24] = test: Acute toxicity in Swiss albino mouse assessed as lethal effect at 25 mg/kg/day, po after 72 hrs; format: organism-based; design: route oral; conditions: in vivo; summary of the method: as §6
# Mus musculus [25] = test: Analgesic activity against p-benzoquinone-induced abdominal constriction in Swiss albino mouse assessed as number of writhings at 25 mg/kg, po; format: functional, Abdomen; summary of the method: as §2
# Mus musculus [26] = test: Antiinflammatory activity against carrageenan-induced paw edema in Swiss albino mouse assessed as swelling thickness at 25 mg/kg, po after 360 mins; format: functional; summary of the method: as §1
# Mus musculus [27] = test: Inhibition of p-benzoquinone-induced writhing in Swiss albino mouse at 100 mg/kg, po relative to control; format: functional; summary of the method: as §5
# Mus musculus [28] = test: Inhibition of carrageenan-induced paw edema in Swiss albino mouse at 100 mg/kg, po after 360 mins relative to control; format: functional; conditions: 6 h; summary of the method: as §1
# Mus musculus [29] = test: Inhibition of carrageenan-induced paw edema in Swiss albino mouse at 25 mg/kg, po after 180 mins relative to control; format: functional; conditions: 3 h; summary of the method: as §1
# Mus musculus [30] = test: Inhibition of carrageenan-induced paw edema in Swiss albino mouse at 50 mg/kg, po after 360 mins relative to control; format: functional; conditions: 6 h; summary of the method: as §4
# Mus musculus [31] = test: Gastric-ulcerogenic effect in Swiss albino mouse assessed as lesions at 100 mg/kg, po; format: functional, organism-based; design: dose 100 mg/kg; summary of the method: as §3
# Mus musculus [32] = test: Antiinflammatory activity against carrageenan-induced paw edema in Swiss albino mouse assessed as swelling thickness at 100 mg/kg, po after 180 mins; format: functional; summary of the method: as §1
# Mus musculus [33] = test: Analgesic activity against p-benzoquinone-induced abdominal constriction in Swiss albino mouse assessed as number of writhings at 100 mg/kg, po; format: functional, Abdomen; summary of the method: as §2
# Mus musculus [34] = test: Antiinflammatory activity against carrageenan-induced paw edema in Swiss albino mouse assessed as swelling thickness at 50 mg/kg, po after 90 mins; format: functional; summary of the method: as §1
# Mus musculus [35] = test: Inhibition of p-benzoquinone-induced writhing in Swiss albino mouse at 25 mg/kg, po relative to control; format: functional; summary of the method: as §5
# Mus musculus [36] = test: Antiinflammatory activity against carrageenan-induced paw edema in Swiss albino mouse assessed as swelling thickness at 100 mg/kg, po after 270 mins; format: functional; summary of the method: as §1
# Mus musculus [37] = test: Antiinflammatory activity against carrageenan-induced paw edema in Swiss albino mouse assessed as swelling thickness at 200 mg/kg, po after 180 mins; format: functional; summary of the method: as §1
# Mus musculus [38] = test: Inhibition of carrageenan-induced paw edema in Swiss albino mouse at 100 mg/kg, po after 180 mins relative to control; format: functional; conditions: 3 h; summary of the method: as §1
# Mus musculus [39] = test: Acute toxicity in Swiss albino mouse assessed as lethal effect at 200 mg/kg/day, po after 72 hrs; format: organism-based; design: route oral; conditions: in vivo; summary of the method: as §6
# Mus musculus [40] = test: Inhibition of carrageenan-induced paw edema in Swiss albino mouse at 100 mg/kg, po after 90 mins relative to control; format: functional; conditions: 1.5 h; summary of the method: as §1
# Mus musculus [41] = test: Gastric-ulcerogenic effect in Swiss albino mouse assessed as lesions at 25 mg/kg, po; format: functional, organism-based; design: dose 25 mg/kg; summary of the method: as §3
# Mus musculus [42] = test: Inhibition of carrageenan-induced paw edema in Swiss albino mouse at 25 mg/kg, po after 360 mins relative to control; format: functional; conditions: 6 h; summary of the method: as §1
# Mus musculus [43] = test: Inhibition of carrageenan-induced paw edema in Swiss albino mouse at 25 mg/kg, po after 270 mins relative to control; format: functional; conditions: 4.5 h; summary of the method: as §1
compound,measurement,setting,value
CCSc1nc(-c2ccccc2Cl)n[nH]1,Activity,Mus musculus [1],54.8 10^-2mm
same,Activity,Mus musculus [2],37.8
same,Activity,Mus musculus [3],Active
same,Activity,Mus musculus [4],41.3
same,Activity,Mus musculus [5],49.3 10^-2mm
same,inhibition in vivo at 50 mg/kg,Mus musculus [6],15%
same,inhibition in vivo at 200 mg/kg,Mus musculus [7],19.6%
same,Activity,Mus musculus [8],67.9 10^-2mm
same,inhibition in vivo at 100 mg/kg,Mus musculus [9],28.2%
same,Activity,Mus musculus [10],55.8 10^-2mm
same,inhibition in vivo at 25 mg/kg,Mus musculus [11],7.3%
same,Activity,Mus musculus [12],60.5 10^-2mm
same,inhibition in vivo at 50 mg/kg,Mus musculus [13],27.8%
same,Activity,Mus musculus [14],47.5 10^-2mm
same,Activity,Mus musculus [15],Non-toxic
same,inhibition in vivo at 50 mg/kg,Mus musculus [16],26.4%
same,Activity,Mus musculus [17],33.2 10^-2mm
same,Activity,Mus musculus [18],42.8 10^-2mm
same,Activity,Mus musculus [19],Non-toxic
same,Activity,Mus musculus [20],75.9 10^-2mm
same,Activity,Mus musculus [21],50.7 10^-2mm
same,inhibition in vivo at 50 mg/kg,Mus musculus [22],27.9%
same,Activity,Mus musculus [23],46.8 10^-2mm
same,Activity,Mus musculus [24],Non-toxic
same,Activity,Mus musculus [25],48.5
same,Activity,Mus musculus [26],68.9 10^-2mm
same,inhibition in vivo at 100 mg/kg,Mus musculus [27],25.6%
same,inhibition in vivo at 100 mg/kg,Mus musculus [28],30.9%
same,inhibition in vivo at 25 mg/kg,Mus musculus [29],7.7%
same,inhibition in vivo at 50 mg/kg,Mus musculus [30],29.6%
same,Activity,Mus musculus [31],Active
same,Activity,Mus musculus [32],37.8 10^-2mm
same,Activity,Mus musculus [33],35.2
same,Activity,Mus musculus [34],45.2 10^-2mm
same,inhibition in vivo at 25 mg/kg,Mus musculus [35],5.6%
same,Activity,Mus musculus [36],42.2 10^-2mm
same,Activity,Mus musculus [37],61.2 10^-2mm
same,inhibition in vivo at 100 mg/kg,Mus musculus [38],26.6%
same,Activity,Mus musculus [39],Non-toxic
same,inhibition in vivo at 100 mg/kg,Mus musculus [40],25.9%
same,Activity,Mus musculus [41],Active
same,inhibition in vivo at 25 mg/kg,Mus musculus [42],4.3%
same,inhibition in vivo at 25 mg/kg,Mus musculus [43],6.6%
